Data published in ChEMBL document CHEMBL5712087, “Targeting bromodomain-containing protein 4 (BRD4) inhibits MYC expression in colorectal cancer cells” (Neoplasia, 2019).
Active and inactive are the calls of the source. The rule behind the calls is not given here.

Columns and labels:
[1] = target: T1, von Hippel-Lindau disease tumor suppressor/Bromodomain-containing protein 4 (Homo sapiens) (UniProt O60885+P40337); test: PROTAC activity at BRD4/VHL E3 ligase in human LS174T cells assessed as BRD4 protein degradation at 100 to 1000 nM for 24 hrs by Western blot analysis; assay type: cell-based; details: dose 100-1000 nM
Summary of the method: (§1)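 LS174t cells (RPMI 1640, 10% FCS) were exposed to 1 nM–10 µM for 24 h. Lysates in RIPA with inhibitors and 2.5 mmol/l DTT; 15 µg protein was run on 10% SDS-PAGE and transferred to nitrocellulose. BRD4 or MYC primary antibodies were used at 1:1,000 overnight at 4 °C, HRP secondary 1:10,000, and GAPDH/β-actin as loading control. Detection was by chemiluminescence.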

[2] = target: T1, von Hippel-Lindau disease tumor suppressor/Bromodomain-containing protein 4 (Homo sapiens); test: PROTAC activity at BRD4/VHL E3 ligase in human LS174T cells assessed as decrease in MYC protein expression at […] for 24 hrs by Western blot analysis; assay type: cell-based; summary of the method: as §1
LS174T [3] = test: Inhibition of colony formation in human LS174T cells for 3 days by crystal violet staining analysis; assay type: functional, cell-based; details: time 3.0 day
Summary of the method: (§2)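 Cells (1-2x10^3) were plated in six-well plates and, after 48 h, exposed to the PROTAC at the stated concentrations for 3–5 days. Plates were then methanol-fixed and stained with crystal violet. Culture was at 37 °C, 5% CO2, with 10% FCS. Media were RPMI 1640 (Caco2, COLO320, DLD1, LS174t), McCoy's (HCT116, HT29) or DMEM/HamsF12 (SW480). Experiments were done ≥3 times.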

[4] = target: T1, von Hippel-Lindau disease tumor suppressor/Bromodomain-containing protein 4 (Homo sapiens); test: PROTAC activity at BRD4/VHL E3 ligase in human fibroblast cells assessed as decrease in BRD4 protein degradation at 100 to 250 nM for 24 hrs by Western blot analysis; assay type: cell-based; details: dose 100-250 nM
Summary of the method: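 Normal human dermal fibroblasts in 10% FCS medium were treated with 100 or 250 nM PROTAC. BRD4 and MYC protein were assessed by western blot (15 µg RIPA lysate, 10% SDS-PAGE, primary 1:1,000 overnight at 4 °C), with GAPDH/β-actin as loading control.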

[5] = target: T1, von Hippel-Lindau disease tumor suppressor/Bromodomain-containing protein 4 (Homo sapiens); test: PROTAC activity at BRD4/VHL E3 ligase in human Caco-2 cells assessed as decrease in BRD4 protein degradation at 5 to 10 uM for 24 hrs by Western blot analysis; assay type: cell-based; details: dose 5-10 µM
Summary of the method: (§3)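 Eight CRC lines exposed 24 h to PROTAC at 5 or 10 µM (stocks 2 mM in DMSO, diluted in PBS or medium). Lysis in RIPA with protease/phosphatase inhibitors and 2.5 mmol/l DTT; 15 µg protein on 10% SDS-PAGE, semi-dry transfer to nitrocellulose. Anti-BRD4 or anti-MYC at 1:1,000 overnight at 4 °C; GAPDH or β-actin loading control; chemiluminescence.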

[6] = target: T1, von Hippel-Lindau disease tumor suppressor/Bromodomain-containing protein 4 (Homo sapiens); test: PROTAC activity at BRD4/VHL E3 ligase in human HT-29 cells assessed as decrease in BRD4 protein degradation at 5 to 10 uM for 24 hrs by Western blot analysis; assay type: cell-based; details: dose 5-10 µM; summary of the method: as §3
[7] = target: T1, von Hippel-Lindau disease tumor suppressor/Bromodomain-containing protein 4 (Homo sapiens); test: PROTAC activity at BRD4/VHL E3 ligase in human DLD-1 cells assessed as decrease in MYC protein expression at 5 to 10 uM for 24 hrs by Western blot analysis; assay type: cell-based; details: dose 5-10 µM; summary of the method: as §3
Caco-2 = test: Inhibition of colony formation in human Caco-2 cells at 5 to 10 uM by crystal violet staining analysis; assay type: functional, cell-based; details: dose 5-10 µM; summary of the method: as §2
COLO 320 = test: Inhibition of colony formation in human COLO 320 cells at 5 to 10 uM by crystal violet staining analysis; assay type: functional, cell-based; details: dose 5-10 µM; summary of the method: as §2
DLD-1 = test: Inhibition of colony formation in human DLD-1 cells at 5 to 10 uM by crystal violet staining analysis; assay type: functional, cell-based; details: dose 5-10 µM; summary of the method: as §2
HCT-116 [8] = test: Inhibition of colony formation in human HCT-116 p53+/+ cells at 5 to 10 uM by crystal violet staining analysis; assay type: functional, cell-based; details: dose 5-10 µM; summary of the method: as §2
HCT-116 [9] = test: Inhibition of colony formation in human HCT-116 p53-/- cells at 5 to 10 uM by crystal violet staining analysis; assay type: functional, cell-based; details: dose 5-10 µM; summary of the method: as §2
LS174T [10] = test: Inhibition of colony formation in human LS174T cells at 5 to 10 uM by crystal violet staining analysis; assay type: functional, cell-based; details: dose 5-10 µM; summary of the method: as §2
SW480 = test: Inhibition of colony formation in human SW480 cells at 5 to 10 uM by crystal violet staining analysis; assay type: functional, cell-based; details: dose 5-10 µM; summary of the method: as §2
HT-29 = test: Inhibition of colony formation in human HT-29 cells at 5 to 10 uM by crystal violet staining analysis; assay type: functional, cell-based; details: dose 5-10 µM; summary of the method: as §2
[11] = target: T1, von Hippel-Lindau disease tumor suppressor/Bromodomain-containing protein 4 (Homo sapiens); test: PROTAC activity at BRD4/VHL E3 ligase in human LS174T dbet1 resistant cells assessed as MYC protein expression at 500 to 1000 nM for 24 hrs by Western blot analysis; assay type: cell-based; details: dose 500-1000 nM
Summary of the method: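 Resistant LS174t cells were derived by four months' exposure to rising dBET1 concentrations, with outgrowing cells expanded. Resistant and parental cells were then treated and analysed for BRD4 and MYC protein by western blot (GAPDH/β-actin control) and for MYC mRNA by qPCR normalised to PPIA/ACTB (ΔΔCq).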

[12] = target: T2, Protein cereblon/Bromodomain-containing protein 4 (Homo sapiens) (UniProt O60885+Q96SW2); test: PROTAC activity at BRD4/Cereblon in human LS174T cells assessed as BRD4 protein degradation at 100 to 1000 nM for 24 hrs by Western blot analysis; assay type: cell-based; details: dose 100-1000 nM
Summary of the method: (§4)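 Cells treated 24 h across 1 nM–10 µM range (fibroblasts at 500/1000 nM). Immunoblot: RIPA lysate with 2.5 mmol/l DTT, 15 µg per lane on 10% SDS-PAGE, nitrocellulose, 5% milk block 1 h. BRD4 or MYC primary 1:1,000 overnight at 4 °C, HRP secondary 1:10,000 for 60 min; GAPDH/β-actin loading control; ECL detection.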

[13] = target: T2, Protein cereblon/Bromodomain-containing protein 4 (Homo sapiens); test: PROTAC activity at BRD4/Cereblon in human fibroblast cells assessed as decrease in BRD4 protein degradation at 500 to 1000 nM for 24 hrs by Western blot analysis; assay type: cell-based; details: dose 500-1000 nM; summary of the method: as §4
[14] = target: T2, Protein cereblon/Bromodomain-containing protein 4 (Homo sapiens); test: PROTAC activity at BRD4/Cereblon in human HCT116 p53-/- cells assessed as decrease in BRD4 protein degradation at 5 to 10 uM for 24 hrs by Western blot analysis; assay type: cell-based; details: HCT-116, dose 5-10 µM; summary of the method: as §3
[15] = target: T2, Protein cereblon/Bromodomain-containing protein 4 (Homo sapiens); test: PROTAC activity at BRD4/Cereblon in human Caco-2 cells assessed as decrease in MYC protein expression at 5 to 10 uM for 24 hrs by Western blot analysis; assay type: cell-based; details: dose 5-10 µM; summary of the method: as §3
[16] = target: T2, Protein cereblon/Bromodomain-containing protein 4 (Homo sapiens); test: PROTAC activity at BRD4/Cereblon in human SW480 cells assessed as decrease in MYC protein expression at 5 to 10 uM for 24 hrs by Western blot analysis; assay type: cell-based; details: dose 5-10 µM; summary of the method: as §3
[17] = target: T2, Protein cereblon/Bromodomain-containing protein 4 (Homo sapiens); test: PROTAC activity at BRD4/Cereblon in human LS174T cells assessed as BRD4 protein degradation at 1 uM for 2 hrs by Immunofluorescence analysis

T2 sequence (Q96SW2 whole entry, looked up, other chains not shown): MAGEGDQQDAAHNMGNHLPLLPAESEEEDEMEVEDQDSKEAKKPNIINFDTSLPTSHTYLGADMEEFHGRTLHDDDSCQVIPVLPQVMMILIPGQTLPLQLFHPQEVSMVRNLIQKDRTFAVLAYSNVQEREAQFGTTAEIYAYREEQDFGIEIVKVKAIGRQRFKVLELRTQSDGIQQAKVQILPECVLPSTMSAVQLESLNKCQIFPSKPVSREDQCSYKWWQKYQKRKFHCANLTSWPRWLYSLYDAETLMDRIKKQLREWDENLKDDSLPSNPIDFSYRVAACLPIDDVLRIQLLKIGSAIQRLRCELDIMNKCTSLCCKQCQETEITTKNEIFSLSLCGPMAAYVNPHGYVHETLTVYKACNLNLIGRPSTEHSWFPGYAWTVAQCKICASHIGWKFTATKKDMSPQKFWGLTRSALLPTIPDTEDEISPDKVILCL
T1 sequence (P40337 whole entry, looked up, other chains not shown): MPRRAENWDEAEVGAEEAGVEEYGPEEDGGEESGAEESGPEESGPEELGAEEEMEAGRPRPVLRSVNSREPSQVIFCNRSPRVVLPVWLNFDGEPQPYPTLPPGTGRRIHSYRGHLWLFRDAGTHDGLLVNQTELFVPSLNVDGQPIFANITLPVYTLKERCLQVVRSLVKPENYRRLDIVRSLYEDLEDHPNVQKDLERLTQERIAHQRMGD

| Structure (SMILES) | inhibition (LS174T [3]) | inhibition (Caco-2) | inhibition (COLO 320) | inhibition (DLD-1) | inhibition (HCT-116 [8]) | inhibition (HCT-116 [9]) | inhibition (LS174T [10]) | inhibition (SW480) | inhibition (HT-29) | other results |
| --- | --- | --- | --- | --- | --- | --- | --- | --- | --- | --- |
| Cc1ncsc1-c1ccc(CNC(=O)[C@@H]2C[C@@H](O)CN2C(=O)[C@@H](NC(=O)COCCOCCOCCNC(=O)C[C@@H]2N=C(c3ccc(Cl)cc3)c3c(sc(C)c3C)-n3c(C)nnc32)C(C)(C)C)cc1 | Dose-Dependent Effect | Active | Active | Active | Active | Active | Active | Active | Active | Activity [1]: Dose-Dependent Effect; Activity [2]: Active; Activity [4]: Active; Activity [5]: Active; Activity [6]: Active; Activity [7]: inactive; Activity [11]: Active |
| Cc1sc2c(c1C)C(c1ccc(Cl)cc1)=N[C@@H](CC(=O)NCCCCNC(=O)COc1cccc3c1C(=O)N(C1CCC(=O)NC1=O)C3=O)c1nnc(C)n1-2 (stereo partly specified) | Dose-Dependent Effect | Active | Active | Active | Active | Active | Active | Active | Active | Activity [12]: Dose-Dependent Effect; Activity [13]: Active; Activity [14]: Active; Activity [15]: Active; Activity [16]: inactive; Activity [17]: Active |
